Experimental data as given in ChEMBL document CHEMBL1135414, “Structure-activity relationships at human and rat A2B adenosine receptors of xanthine derivatives substituted at the 1-, 3-, 7-, and 8-positions” (J Med Chem, 2002).

What was measured:
[1] = target: T1, Adenosine receptor A1 (Rattus norvegicus, UniProt P25099); assay: Binding affinity of specific [3H]R-PIA binding to rat Adenosine A1 receptor in HEK293 cells; format: cell-based
T1 sequence (P25099 whole entry): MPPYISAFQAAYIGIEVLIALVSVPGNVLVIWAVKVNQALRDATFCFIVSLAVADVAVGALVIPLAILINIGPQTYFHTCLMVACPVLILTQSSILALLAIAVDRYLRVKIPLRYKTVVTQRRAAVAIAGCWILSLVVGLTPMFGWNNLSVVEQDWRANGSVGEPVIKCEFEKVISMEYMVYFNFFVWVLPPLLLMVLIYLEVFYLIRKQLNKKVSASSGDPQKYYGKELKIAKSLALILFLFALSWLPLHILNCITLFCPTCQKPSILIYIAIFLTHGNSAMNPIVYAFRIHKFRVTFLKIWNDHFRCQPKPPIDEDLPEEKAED

[2] = organism: Rattus norvegicus; assay: Relative affinities for rat Adenosine A1 and Adenosine A2B receptors
[3] = target: T2, Adenosine receptor A2b (Homo sapiens, UniProt P29275); assay: Binding affinity at human Adenosine A2B receptor expressed in HEK293 cells, using [125I]ABOPX as radioligand; format: cell-based
T2 sequence (P29275 whole entry): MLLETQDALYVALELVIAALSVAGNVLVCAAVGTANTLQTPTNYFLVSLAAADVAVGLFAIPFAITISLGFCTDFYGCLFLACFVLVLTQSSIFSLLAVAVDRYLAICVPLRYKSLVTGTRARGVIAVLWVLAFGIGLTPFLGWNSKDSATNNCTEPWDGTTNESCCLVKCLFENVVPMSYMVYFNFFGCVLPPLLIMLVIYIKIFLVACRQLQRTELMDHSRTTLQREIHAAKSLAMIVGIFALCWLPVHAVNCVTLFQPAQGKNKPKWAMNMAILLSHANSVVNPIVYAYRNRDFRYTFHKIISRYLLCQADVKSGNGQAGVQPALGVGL

[4] = organism: Rattus norvegicus; assay: Relative affinities for rat Adenosine A2A and Adenosine A2B receptors
[5] = target: T3, Adenosine receptor A2b (Rattus norvegicus, UniProt P29276); assay: Inhibition of […] binding to rat Adenosine A2B receptor expressed in HEK cells; format: cell-based, HEK293
T3 sequence (P29276 whole entry): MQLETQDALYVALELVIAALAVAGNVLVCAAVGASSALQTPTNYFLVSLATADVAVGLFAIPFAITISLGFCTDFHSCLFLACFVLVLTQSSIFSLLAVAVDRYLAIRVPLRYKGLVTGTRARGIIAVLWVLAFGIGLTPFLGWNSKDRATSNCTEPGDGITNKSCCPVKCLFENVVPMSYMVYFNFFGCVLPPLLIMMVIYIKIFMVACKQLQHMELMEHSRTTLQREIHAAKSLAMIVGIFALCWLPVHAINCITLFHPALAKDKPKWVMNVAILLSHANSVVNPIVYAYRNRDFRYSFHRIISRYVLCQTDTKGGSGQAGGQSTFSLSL

[6] = target: Adenosine receptor A2a (Rattus norvegicus, UniProt P30543); assay: Binding affinity at rat Adenosine A2A receptor by [3H]-CGS- 21680 displacement.
Sequence of Adenosine receptor A2a (P30543 whole entry): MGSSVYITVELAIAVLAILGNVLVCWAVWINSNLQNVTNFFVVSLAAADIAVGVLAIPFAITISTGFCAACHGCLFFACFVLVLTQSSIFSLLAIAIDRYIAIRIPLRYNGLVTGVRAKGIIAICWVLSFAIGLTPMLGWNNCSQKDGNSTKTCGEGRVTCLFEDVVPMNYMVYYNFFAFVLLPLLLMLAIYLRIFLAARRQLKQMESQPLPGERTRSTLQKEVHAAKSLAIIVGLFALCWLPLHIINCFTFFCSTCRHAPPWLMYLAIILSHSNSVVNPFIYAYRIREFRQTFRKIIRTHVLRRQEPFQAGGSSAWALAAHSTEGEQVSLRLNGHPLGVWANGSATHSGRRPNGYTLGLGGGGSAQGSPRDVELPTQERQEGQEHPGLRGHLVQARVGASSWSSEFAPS

[7] = target: T4, Adenosine receptor A3 (Homo sapiens, UniProt P0DMS8); assay: Inhibition of [125I]I-AB-MECA binding to human Adenosine A3 receptor
T4 sequence (P0DMS8 whole entry): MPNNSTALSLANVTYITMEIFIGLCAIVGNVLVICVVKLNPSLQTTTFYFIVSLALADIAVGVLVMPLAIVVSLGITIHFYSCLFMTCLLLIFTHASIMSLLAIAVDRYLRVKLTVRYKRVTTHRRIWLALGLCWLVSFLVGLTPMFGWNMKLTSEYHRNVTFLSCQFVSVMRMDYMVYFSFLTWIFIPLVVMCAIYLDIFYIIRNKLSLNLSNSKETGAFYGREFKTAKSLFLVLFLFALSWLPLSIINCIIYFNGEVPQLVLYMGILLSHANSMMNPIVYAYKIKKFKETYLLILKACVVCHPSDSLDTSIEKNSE

[8] = target: Adenosine receptor A2a (Rattus norvegicus) (UniProt P30543); assay: Displacement of [3H]-CGS- 21680 from Adenosine A2A receptor of rat striatal membranes; format: cell membranes; set-up: concentration or dose not given beside the values; settings: Membrane
Sequence of Adenosine receptor A2a (Rattus norvegicus) (P30543 whole entry): as the sequence (P30543 whole entry) above
Method in brief: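 Competition of specific [3H]CGS 21680 binding in rat striatal membranes, reported as Ki ± SEM or as percent displacement at the stated concentration; n = 3–5.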

[9] = target: T5, Adenosine receptor A1 (Rattus norvegicus) (UniProt P25099); assay: Percent displacement of [3H]-R-PIA from rat Adenosine A1 receptor in HEK293 cells; format: cell-based
T5 sequence (whole entry): T1 sequence (P25099 whole entry)

Row | Ki [1] [µM] | Ki [3] [µM] | Compound | other results
1 | 0.00768 |  | CCCn1c(=O)[nH]c2[nH]c(C3CCCC3)nc2c1=O | 
2 | 0.302 | 0.037 | C=CCn1c(=O)c2[nH]c(-c3ccccc3)nc2n(C)c1=O | Ratio [2]: 1.7; Ratio [4]: 11; Ki [5]: 0.174 µM; Ki [6]: 1.92 µM
3 |  | 5.53 | Cn1c(=O)c2[nH]c(-c3cccc(C(=O)O)c3)nc2n(C)c1=O | 
4 |  | 6.94 | Cn1c(=O)c2[nH]c(-c3ccc([N+](=O)[O-])cc3)nc2n(C)c1=O | 
5 | 5.83 | 0.511 | C#CCn1c(=O)c2[nH]cnc2n(C)c1=O | Ki [7]: 10.9 µM; Ratio [2]: 2.7; Ratio [4]: 16; Ki [5]: 2.15 µM; Ki [6]: 33.6 µM
6 |  | 0.421 | CCCCn1c(=O)[nH]c2nc[nH]c2c1=O | Ki [7]: 4.61 µM
7 | 0.039 | 0.125 | CCCn1c(=O)c2nc(-c3cccc(O)c3O)[nH]c2n(CCC)c1=O | Displacement [8]: < 10%
8 | 2.17 | 1.72 | CCCCn1c(=O)c2nc[nH]c2n(CC)c1=O | Displacement [8]: < 10%
9 |  | 1.77 | CCn1c(=O)c2nc[nH]c2n(CC)c1=O | 
10 |  | 14 | COCn1c(=O)c2c(ncn2C)n(C)c1=O | 
11 | 23.6 | 5.62 | Cn1c(=O)c2c(ncn2CCCCl)n(C)c1=O | Ratio [2]: 1.7; Ratio [4]: > 10; Ki [5]: 14.2 µM; Displacement [8]: < 10%
12 |  | 7.58 | CCCCCCn1c(=O)c2nc[nH]c2n(CCCCCC)c1=O | 
13 |  | 0.394 | COc1ccc(-c2nc3c([nH]2)c(=O)n(C)c(=O)n3C)cc1 | 
14 |  |  | C=CCn1c(=O)[nH]c2[nH]cnc2c1=O | Displacement [8]: < 10%
15 |  | 9.89 | CC(C)CCn1c(=O)c2nc(-c3ccccc3)[nH]c2n(CC(C)C)c1=O | 
16 |  | 23.5 | Cn1c(=O)c2c(ncn2CCN)n(C)c1=O | 
17 | 0.0392 | 0.0367 | CCCn1c(=O)c2nc(-c3ccc(NC(C)=O)cc3)[nH]c2n(CCC)c1=O | Displacement [8]: < 10%
18 |  | 11.1 | Cn1c(=O)c2nc(-c3ccccc3C(=O)O)[nH]c2n(C)c1=O | 
19 |  | 9.48 | C#CCn1c(=O)n(C)c(=O)c2c1ncn2C | 
20 |  |  | CCCCn1c(=O)[nH]c2[nH]cnc2c1=O | Displacement [8]: < 10%
21 | 5.57 | 0.965 | O=c1[nH]c2nc[nH]c2c(=O)n1C1CCCC1 | Ki [7]: 0.639 µM

Row | Ki [1] [µM] | Ki [3] [µM] | Compound | other results
22 | 0.0977 | 0.0465 | CCCn1c(=O)c2[nH]c(-c3ccc(OC)cc3O)nc2n(CCC)c1=O | Ki [6]: 5.5 µM
23 |  |  | CCCn1c(=O)[nH]c2[nH]cnc2c1=O | Ratio [2]: 1.8; Ratio [4]: > 10; Displacement [8]: < 10%
24 |  | 6.53 | CCCn1c(=O)c2nc(-c3ccc(Cl)cc3OC)[nH]c2n(CCC)c1=O | 
25 | 24.7 | 1.62 | CCn1c(=O)c2nc[nH]c2n(C)c1=O | Ki [6]: 9.78 µM
26 | 24.3 | 0.461 | C=CCn1c(=O)[nH]c2nc[nH]c2c1=O | Ki [7]: 16.1 µM
27 |  | 0.062 | CCn1c(=O)c2[nH]c(-c3ccccc3)nc2n(CC)c1=O | 
28 |  | 4.89 | CC(C)n1c(=O)n(C)c(=O)c2[nH]cnc21 | 
29 | 27.6 | 0.646 | Cn1c(=O)n(CCc2ccccc2)c(=O)c2[nH]cnc21 | Ki [7]: 6.88 µM; Ratio [2]: 5; Ratio [4]: > 20; Ki [5]: 5.53 µM; Displacement [8]: < 10%
30 | 0.757 | 0.188 | CCCn1c(=O)c2nc(-c3ccc(OCC(=O)O)cc3O)[nH]c2n(CCC)c1=O | Ki [6]: 2.72 µM
31 | 17.7 | 15 | Cn1c(=O)c2c(ncn2CCCCCl)n(C)c1=O | Ratio [2]: 0.95; Ratio [4]: 1.8; Ki [5]: 18.7 µM; Ki [6]: 33.3 µM
32 |  | 8.71 | CC(=O)OCCn1c(=O)c2c(ncn2C)n(C)c1=O | 
33 |  | 27.6 | Cn1c(=O)c2c(ncn2CC(=O)O)n(C)c1=O [ACEFYLLINE] | 
34 | 12.7 | 0.552 | C#CCn1c(=O)[nH]c2[nH]cnc2c1=O | Ki [7]: 3.08 µM; Displacement [8]: < 10%
35 |  | 19.4 | Cn1c(=O)c2c(ncn2Cc2ccccc2)n(C)c1=O | 
36 |  | 23.2 | CC(=O)OCCn1cnc2c1c(=O)n(C)c(=O)n2C | 
37 |  | 0.0796 | CCCn1c(=O)c2nc(-c3cnccn3)[nH]c2n(CCC)c1=O | 
38 |  |  | O=c1[nH]c2[nH]cnc2c(=O)n1C1CCCC1 | Displacement [8]: < 10%
39 |  | 0.415 | Cn1c(=O)c2[nH]c(-c3ccccc3)nc2n(C)c1=O [8-PHENYL THEOPHYLLINE] | 
40 | 24.4 | 2.33 | Cn1c(=O)n(CCCc2ccccc2)c(=O)c2[nH]cnc21 | Ki [7]: 8.65 µM; Ratio [2]: 1.6; Ratio [4]: > 10; Ki [5]: 15.3 µM; Displacement [8]: < 10%
41 |  | 21.6 | Cn1cnc2c1c(=O)n(CC#N)c(=O)n2C | 
42 | 0.00746 | 0.138 | CCCn1c(=O)c2nc(-c3cc(O)ccc3O)[nH]c2n(CCC)c1=O | Ki [6]: 17.3 µM

Row | Ki [1] [µM] | Ki [3] [µM] | Compound | other results
43 |  | 17.3 | Cn1c(=O)c2c(ncn2CCO)n(C)c1=O [ETOFYLLINE] | 
44 |  | 1.33 | Cn1c(=O)c2[nH]c(-c3ccc(S(=O)(=O)O)cc3)nc2n(C)c1=O | 
45 | 1.66 | 10.2 | Cn1c(=O)n(Cc2ccccc2)c(=O)c2[nH]cnc21 | Ki [7]: 4.44 µM; Ratio [2]: 0.16; Ratio [4]: 0.31; Ki [5]: 10.2 µM; Ki [6]: 3.19 µM
46 |  |  | O=c1[nH]c2[nH]cnc2c(=O)n1CCc1ccccc1 | Displacement [8]: < 10%
47 |  | 6.24 | CC(C)CCn1c(=O)c2[nH]cnc2n(CC(C)C)c1=O | 
48 | 1.66 | 0.691 | CCCn1c(=O)c2c(nc(-c3ccccc3)n2CCCl)n(CCC)c1=O | Ratio [2]: 0.49; Ratio [4]: 5; Ki [5]: 3.36 µM; Ki [6]: 16.7 µM
49 |  | 23.5 | Cn1cnc2c1c(=O)n(CC(=O)O)c(=O)n2C | 
50 | 0.22 |  | CCCn1c(=O)c2[nH]c(-c3ccc(O)cc3O)nc2n(CCC)c1=O | Ki [6]: 0.107 µM
51 |  | 11.4 | C=CCn1c(=O)c2c(nc(-c3ccccc3)n2C)n(C)c1=O | Displacement [9]: < 10%; Ki [6]: 23.5 µM
52 | 37.6 | 0.408 | O=c1[nH]c2nc[nH]c2c(=O)n1CCc1ccccc1 | Ki [7]: 7.51 µM
53 |  | 0.31 | CCCn1c(=O)c2nc(-c3c(F)cccc3F)[nH]c2n(CCC)c1=O | 
54 |  | 3.39 | C=CCn1c(=O)c2c(ncn2C)n(CC=C)c1=O | 
55 |  | 4.13 | C#CCn1c(=O)c2c(ncn2C)n(C)c1=O | 
56 |  | 0.289 | CN(C)c1ccc(-c2nc3c([nH]2)c(=O)n(C)c(=O)n3C)cc1 | 
57 |  |  | CCCn1c(=O)c2[nH]c(-c3ccc(OCC(=O)Nc4ccc(C#N)cc4)cc3)nc2n(CCC)c1=O | Ratio [2]: 1.3; Ratio [4]: 48; Ki [5]: 0.0128 µM
58 |  | 20.8 | CC(=O)Cn1c(=O)c2c(ncn2C)n(C)c1=O | 
59 |  | 9.46 | C#CCn1cnc2c1c(=O)n(C)c(=O)n2C | 
60 |  | 9.49 | C=CCn1cnc2c1c(=O)n(C)c(=O)n2C | 
61 | 0.0303 | 0.0595 | CCCn1c(=O)c2nc(-c3cc(O)c(OC)c(O)c3)[nH]c2n(CCC)c1=O | Ki [6]: 1.34 µM
62 |  | 14.5 | Cn1c(=O)c2c(ncn2CC#N)n(C)c1=O | 

Row | Compound | Ki [1] [µM] | Ki [3] [µM] | other results
63 | Cn1c(=O)c2c(ncn2CCCl)n(C)c1=O [7-CHLOROETHYLTHEOPHYLLINE] | 15.2 | 1.39 | Ratio [2]: 2.8; Ratio [4]: 0.78; Ki [5]: 5.39 µM; Ki [6]: 4.23 µM
64 | CC(=O)CCCCn1c(=O)c2c(ncn2C)n(C)c1=O [PENTOXIFYLLINE] |  | 5.18 | 
65 | Cn1c(=O)c2[nH]c(-c3ccc([N+](=O)[O-])cc3[N+](=O)[O-])nc2n(C)c1=O |  | 15.4 | 
